APP 5'UTR act: activates APP 5'UTR luciferase reporter; activation, % at 2 µM; 1% of 190,000 active; AID 1276; SH-SY5Y APP 5'UTR luciferase reporter, luminescence; zero percent = DMSO vehicle wells;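 active = activation above a set limit, based on mean plus 3 SD of controls, cut at about 140% in these data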
FLuc act counter: affects firefly luciferase, flagging false hits in luciferase stimulation screens; P08659; ATPlite luciferase biochemical, luminescence, 10 min; 0 = ATP-free wells, 1 = DMSO control; activation factor at 10 µM; 200,000 tested, under 10 active; AID 1027;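 active = luciferase activation factor, scaled between plate controls, of at least 2 with compound at 10 µM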
Target sequence (P08659 whole entry, looked up): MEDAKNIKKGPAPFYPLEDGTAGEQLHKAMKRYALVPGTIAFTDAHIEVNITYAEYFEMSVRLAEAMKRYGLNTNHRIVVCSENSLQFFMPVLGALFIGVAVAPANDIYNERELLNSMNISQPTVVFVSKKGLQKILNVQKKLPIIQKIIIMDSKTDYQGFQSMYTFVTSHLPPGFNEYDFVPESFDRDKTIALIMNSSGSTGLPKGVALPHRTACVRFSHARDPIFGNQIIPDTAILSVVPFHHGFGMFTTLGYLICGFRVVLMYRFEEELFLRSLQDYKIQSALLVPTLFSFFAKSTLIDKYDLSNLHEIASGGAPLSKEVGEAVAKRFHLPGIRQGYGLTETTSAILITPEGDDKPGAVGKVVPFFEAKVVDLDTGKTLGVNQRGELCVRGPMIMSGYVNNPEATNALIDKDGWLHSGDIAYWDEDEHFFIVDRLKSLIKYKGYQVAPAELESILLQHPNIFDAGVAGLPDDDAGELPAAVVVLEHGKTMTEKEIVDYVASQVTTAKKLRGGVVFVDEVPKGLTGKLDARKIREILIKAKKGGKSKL
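System: Luciferase/luciferin detection reagent, cell-free biochemical luciferase assay | Medium: PBS buffer for ATP | Dosing: Test compounds dosed from 2 mM stocks in 100% DMSO | Timing: 10 min at ambient temperature | Signal: Luminescence measurement of luciferase light output | Evaluation: Luciferase activation, seen as luminescence increase over controls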
FLuc inh counter: Photinus pyralis luciferase inhibition counter-screen; P08659; ATPLite firefly luciferase biochemical luminescence, 10 min; inhibition, % at 10 µM; 1.5% of 200,000 active; AID 1006;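 active = inhibition above about 50% when tested at 10 µM, limit read from the data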
NF-kB expr up: raises NF-kB expression in human neuronal cells; NF-kB reporter expression; stronger effect = higher value; fold change at 12.5 µM; AID 1239; 1.6% of 190,000 active; in the data active = fold change above about 3.3
STAT1 activator: STAT1 signaling activation; NIH 3T3 STAT1-luciferase reporter, IFN-gamma, luminescence; 100% = IFN-gamma alone, no compound; activation (% of control), % at 5.5 µM; 2.6% of 200,000 active; AID 932;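 active = activation above the screen-wide mean activation plus 3 SD, cut at about 130% in these data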;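 also: raw ratio to IFN-gamma control signal so 100% means no change and 0% no light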
Pf gametocyte: kills late stage P. falciparum gametocytes. P. falciparum stage V gametocytes, ATP luminescence, 24 h. inhibition, % at 10.9 µM. 0.065% of 150,000 active. AID 743093;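 active = inhibition above the mean plus 3 SD of compounds within the control limits, set per campaign, cut at about 38% in these data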;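 also: 0% = DMSO wells and 100% = medium only without gametocytes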
An asterisk follows results filed as active; . = not tested or not shown. Most compounds without a hit are left out; they make up all but 3.5% or so of the library.

SMILES	APP 5'UTR act	FLuc act counter	FLuc inh counter	NF-kB expr up	STAT1 activator	Pf gametocyte
CCC(C)c1ccc(NC(=O)c2cccs2)cc1 (centres undefined)	150*	0.3	75*	11*	130*	.
Cc1ccc(C(=O)/C=C/c2ccc3c(c2)OCO3)o1	21	0.2	80*	1.8	105	.
CC(=O)N1CCCC(C(=O)c2ccc(Oc3ccccc3)cc2)C1 (centres undefined)	-13	1	4	1.9	103	15
Cc1nc2c(-c3ccc(Cl)cc3)cnn2c2c1CCC2	37	0.9	9	1.3	102	.
COc1ccc(/C=N/OC(=O)c2ccc(Cl)cc2)c(Cl)c1OC	.	.	.	.	.	-17
CCOc1ccc2nc(NC(=O)c3ccco3)sc2c1	.	.	.	.	.	27
Oc1[nH]c2ccccc2c1N=Nc1ccc(F)cc1	46	0.9	13	1.7	144*	.
O=c1c2ccccc2cnn1-c1ccc2ccccc2c1	168*	0.4	64*	3.4*	131*	.
Cc1ccc2[nH]c(-c3ccccc3)cc(=O)c2c1	-91	0.1	86*	6*	126	.
CCCCS/C(N)=N/N=C/c1ccccc1O	.	1	3	2.8	109	.
CCCCC(CC)CNC(=O)CC1Nc2c3ccccc3nc(=S)n2C1=O (centres undefined)	9	1	-1	0.91	109	9
N#Cc1c(N)n(-c2ccc(O)cc2)c2nc3ccccc3nc12	0	1	-1	0.91	104	38*
CCS(=O)(=O)N1Cc2ccccc2CC1C(=O)Nc1nc2c(C)cccc2s1 (centres undefined)	11	1	0	0.95	104	.
Cc1ccc(NC(=S)NCc2ccc3c(c2)cc(C)n3C)c(C)c1	-2	1	-5	1	95	-2
Nc1ccc2nc(-c3cc(Cl)c(N)c(Cl)c3)[nH]c2c1	44	0.5	46	2.5	117	2
CCC(=O)c1c(OCc2ccccc2)ccc2c(C)cc(=O)oc12	-3	1.1	-5	3.4*	100	.
Clc1ccc(C2=NNC(=NCC3CCCO3)SC2)cc1 (centres undefined)	24	0.7	32	1.9	126	4
O=C(O)c1ccc(-n2cccn2)nc1	21	1.1	-6	1.5	99	-1
O=S(=O)(NCc1cccnc1)c1cccn1-c1ncc(C(F)(F)F)cc1Cl	3	1.1	-8	0.89	86	11
Nn1c(-c2cccs2)nc2sc3c(c2c1=O)CCCC3	156*	0.5	45	3.9*	142*	.
COC(=O)c1sc2nc(CN3CCN(c4cccc(C(F)(F)F)c4)CC3)[nH]c(=O)c2c1C	-1	1	-5	1.1	90	-10
COC(=O)c1ccc(N=Nc2ccccc2)cc1	39	0.4	60*	3.3	132*	-10
CC(C)CCN1C(=O)c2ccccc2C1C(=O)NCc1cccnc1 (centres undefined)	4	1	-1	1.1	101	.
CCC(=NCc1ccco1)c1c(C(F)(F)F)[nH]n(-c2nc3ccccc3s2)c1=O	17	0.8	18	0.49	120	.
CCOC(=O)c1sc(NC(=O)C(C)(C)C)cc1C	74	0.7	28	2.6	131*	.
SMILES	APP 5'UTR act	FLuc act counter	FLuc inh counter	NF-kB expr up	STAT1 activator	Pf gametocyte
COc1ccc(/C(N)=N/OC(=O)Cc2cccs2)cc1	65	0.8	16	2.7	139*	-19
Cc1ccccc1OCC(O)Cn1nnc2ccccc21 (centres undefined)	40	1	0	2.6	142*	10
CN(C)c1cccc(-c2nnc(SCCCC#N)o2)c1	154*	0.4	56*	3.1	121	.
Oc1ccc(-c2csc(Nc3ccccn3)n2)c(O)c1	.	.	.	.	.	18
Cc1ccc(NCc2nnc(SCC(=O)O)n2-c2ccc(C)cc2)cc1	-1	0.2	82*	1.2	105	-30
CC(C)C(=O)Nc1ccc(NC(=O)c2cccnc2)cn1	-8	1	-3	0.96	97	.
COc1ccc(/C=N/c2c(-c3ccc(OC)cc3)nc3n2CCS3)cc1	-16	0.4	59*	1.4	94	.
COc1cccc(N2CCN(C(=O)c3ccc4nc(N5CCCCC5)sc4c3)CC2)c1	70	1	4	2.3	136*	.
Cc1ccc(C(=O)COC(=O)c2cccc(NC(=O)c3ccc([N+](=O)[O-])cc3[N+](=O)[O-])c2)cc1	164*	0	96*	3	61	-8
COc1cccc2sc(Nc3nc(-c4cc5ccccc5oc4=O)cs3)nc12	-91	0.7	28	1.1	113	.
COc1cc(/C=N\NC(=O)c2ccc(=O)[nH]n2)cc(OC)c1OC	-10	1	-4	3.5*	92	10
Cc1cc(=O)oc(C)c1C(=O)Nc1ccc(F)cc1	.	.	.	.	.	14
COc1ccc([N+](=O)[O-])cc1NCc1ccccc1	10	1	0	1.6	143*	-12
CC(C)NC(=S)N/N=C/c1sc(N2CCCCC2)nc1-c1cccs1	19	0.5	53*	1.3	119	.
COCCn1c(C)cc(C2=NNC(=Nc3ccccc3)SC2)c1C	155*	0.1	88*	0.33	143*	18
Cc1ccc2c(COC(=O)C3=COCCO3)cc(=O)oc2c1	50	0.7	34	3	132*	.
CCCN(CCC)C(=S)NC(=O)c1ccc(Cl)cc1Cl	-1	1	-4	1	102	13
C/C=C/c1ccc(OCC(=O)OCc2csc(Nc3ccc(C)cc3)n2)c(OC)c1	10	0.8	19	1.8	110	-24
Cc1ccc(C)c(-c2nc3ccc(N)cc3[nH]2)c1	-3	1	1	2.2	102	14
Cc1ccc(/C=C/C(=O)Nc2ncc(C)s2)o1	121	0.6	39	3.1	147*	1
Cc1cccc(-c2c(O)cc(=O)[nH]c2Cl)c1	11	1	-4	5.9*	99	15
COC(=O)c1cnc(SCc2ccc(Cl)cc2)n1C	227*	1	-1	1.8	117	.
CC(=O)Oc1cc2oc(=O)c3c(c2cc1Cl)CCC3	7	1	0	1.6	105	.
CNc1cc([N+](=O)[O-])ccc1N/C=C/C(=O)c1ccc2c(c1)OCO2	9	1	0	1	135*	-10
O=C(NCCc1ccccc1)c1cccs1	77	0.8	17	3.2	142*	.
Nc1ccc(N2CCOCC2)cc1C(F)(F)F	6	1.1	-7	1.1	98	3
O=C(/C=C/c1cccs1)Nc1nccs1	122	0.7	26	2.1	134*	-2
O=C(O)c1ccc2oc(SCC(=O)N3CCCCC3)nc2c1	51	1	1	1.8	137*	7

Screening results deposited in PubChem BioAssay by several laboratories.
